Results published in ChEMBL document CHEMBL1156387, “Novel esters of glaucarubolone as inducers of terminal differentiation of promyelocytic HL-60 cells and inhibitors of 7,12-dimethylbenz[a]anthracene-induced preneoplastic lesion formation in mouse mammary organ culture” (J Nat Prod, 2001).
pEC50, pIC50: −log10 of the molar value.

Columns and labels:
[1] = test system: HL-60; assay: Antiproliferative activity against human HL60 cells assessed as inhibition of [3H]thymidine incorporation after 4 days by liquid scintillation counter; type: functional, cell-based
Summary of the method: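 HL-60 cells in log phase diluted to 10^5 cells/mL, preincubated 18 h, then exposed to samples in DMSO (final 0.1% v/v; DMSO-only controls) for 4 days. Cells then pulsed with [3H]thymidine (0.5 μCi/mL, 65 Ci/mmol) for 18 h at 37 °C, 5% CO2, harvested onto glass fiber filters, scintillation counted; incorporation per 10^6 cells as % of DMSO control. IC50 from 5–7 concentrations in duplicate.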

[2] = test system: HL-60; assay: Induction of cell differentiation in human HL60 cells assessed as superoxide anion production after 4 days by NBT reduction assay; type: functional, cell-based; conditions: HL-60, 96 h
Summary of the method: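 Cells diluted to 10^5/mL and recovered overnight were exposed 4 days to samples (0.1% v/v DMSO final). Cell suspension (10^6 cells) was mixed 1:1 with NBT 2 mg/mL plus TPA 1 μg/mL in PBS and held 1 h at 37 °C. Formazan-positive cells were counted microscopically among >200 cells. EC50 from 5–7 concentrations in duplicate; 1α,25-dihydroxyvitamin D3 served as reference.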

[3] = test system: HL-60; assay: Cytotoxicity against human HL60 cells assessed as loss of membrane integrity after 4 days by trypan blue exclusion assay; type: functional, cell-based; conditions: HL-60, 96 h
Summary of the method: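 After 18 h recovery at 10^5 cells/mL, HL-60 cells were treated 4 days with samples (final DMSO 0.1% v/v). Cells were mixed 1:4 with trypan blue (0.2% w/v in PBS), held at least 5 min at room temperature and counted by hemocytometer. Viability was taken from duplicate samples; IC50 from 5–7 concentrations in duplicate.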

[4] = test system: HL-60; assay: Selectivity index, ratio of cytotoxic IC50 to antiproliferative IC50 for human HL60 cells; type: functional
Summary of the method: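 Index = cytotoxic IC50 (trypan blue, 4-day HL-60 exposure) divided by antiproliferative IC50 ([3H]thymidine incorporation), each from dose–response with at least five points.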

[5] = Inhibition of DMBA-induced preneoplastic lesion formation in a BALB/c mouse mammary organ culture at 2 uM pretreated for 10 days before DMBA-challenge measured after 14 days; type: functional; conditions: Mammary gland
Summary of the method: (§1)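 Female BALB/c mice, 4 weeks old, primed 9 days with estradiol 1 μg plus progesterone 1 mg. Thoracic glands were cultured 10 days with insulin, prolactin, aldosterone and hydrocortisone plus test agent at 2 μM. DMBA 2 μg/mL was given for 24 h on day 3. Regression followed for 14 days in insulin alone. Glands were formalin-fixed and alum carmine-stained. Lesion incidence gave % inhibition versus DMBA control. Toxicity was scored as duct dilation or amorphous disintegration.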

[6] = Toxicity in BALB/c mouse mammary organ culture assessed as morphological changes in mammary gland at 2 uM after 10 days; type: tissue-based; conditions: ex_vivo, 240 h; summary of the method: as §1

| SMILES | pEC50 [2] | pIC50 [1] | pIC50 [3] | Ratio IC50 [4] | inhibition at 2 µM [5] | Activity [6] |
| --- | --- | --- | --- | --- | --- | --- |
| CC1=CC(=O)[C@@H](O)[C@]2(C)[C@H]3[C@]4(O)OC[C@]35[C@H]([C@@H](C)[C@H]4O)[C@@H](OC(=O)C(=O)O[C@H]3C(=O)O[C@@H]4C[C@H]6C(C)=CC(=O)[C@@H](O)[C@]6(C)[C@H]6[C@]7(O)OC[C@]64[C@@H]3[C@@H](C)[C@H]7O)C(=O)O[C@@H]5C[C@@H]12.O=C(O)C(=O)O | < 5.82 | 6.30 | 5.74 | 3.6 | – | – |
| CC1=CC(=O)[C@@H](O)[C@]2(C)[C@H]3[C@]4(O)OC[C@]35[C@H]([C@@H](C)[C@H]4O)[C@@H](OC(=O)CC(C)(C)OP(=O)(O)O)C(=O)O[C@@H]5C[C@@H]12 | 5.52 | 6.15 | 5.36 | 6.5 | – | – |
| CC1=CC(=O)[C@@H](O)[C@]2(C)[C@H]3[C@]4(O)OC[C@]35[C@H]([C@@H](C)[C@H]4O)[C@@H](OC(=O)C=C(C3CC3)C3CC3)C(=O)O[C@@H]5C[C@@H]12 | 6.22 | 6.70 | 6.12 | 3.9 | – | – |
| CC1=CC(=O)[C@@H](O)[C@]2(C)[C@H]3[C@]4(O)OC[C@]35[C@H]([C@@H](C)[C@H]4O)[C@@H](OC(=O)C[C@]3(O)CC(C)CCC3C(C)C)C(=O)O[C@@H]5C[C@@H]12 (stereo partly specified) | 6.52 | 6.40 | 6.05 | 2.3 | – | – |
| CC1=CC(=O)[C@@H](O)[C@]2(C)[C@H]3[C@]4(O)OC[C@]35[C@H]([C@@H](C)[C@H]4O)[C@@H](OC(=O)CC3(O)C(C)(C)CCC3(C)C)C(=O)O[C@@H]5C[C@@H]12 | 7.60 | 7.40 | 7.30 | 1.3 | – | – |
| CC[C@](C)(O)C(=O)O[C@H]1C(=O)O[C@@H]2C[C@H]3C(C)=CC(=O)[C@@H](O)[C@]3(C)[C@H]3C4(O)OC[C@]32[C@@H]1[C@@H](C)[C@H]4O (single isomer, unassigned) [GLAUCARUBINONE] | 5.74 | 6.30 | 6.00 | 2.1 | – | – |
| COC(=O)[C@@]12OC[C@]34[C@H]([C@@H](O)[C@@H]1O)[C@@]1(C)CC(=O)C(O)=C(C)[C@@H]1C[C@H]3OC(=O)[C@H](OC(=O)C=C(C)C)[C@@H]24 [BRUSATOL] | – | – | – | – | – | Non-toxic |
| COC(=O)[C@]12OC[C@]34[C@H]([C@@H](O)[C@@H]1O)[C@@]1(C)CC(=O)C(O)=C(C)[C@@H]1C[C@H]3OC(=O)[C@H](OC(=O)C=C(C)C)[C@@H]24 [BRUSATOL] | 7.15 | 7.15 | 6.77 | 2.5 | 70% | – |
| CC1=CC(=O)[C@@H](O)[C@]2(C)[C@H]3[C@]4(O)OC[C@]35[C@H]([C@@H](C)[C@H]4O)[C@@H](O)C(=O)O[C@@H]5C[C@@H]12 [GLAUCARUBOLONE] | 5.89 | 6.40 | 5.89 | 3.3 | – | – |
| CC(=O)O[C@H]1C(=O)O[C@@H]2C[C@H]3C(C)=CC(=O)[C@@H](O)[C@]3(C)[C@H]3[C@]4(O)OC[C@]32[C@@H]1[C@@H](C)[C@H]4O [HOLACANTHONE] | 6.70 | 6.70 | 6.30 | 2.5 | – | – |
| CC[C@](C)(OC(C)=O)C(=O)O[C@H]1C(=O)O[C@@H]2C[C@H]3C(C)=CC(=O)[C@@H](O)[C@]3(C)[C@H]3[C@@H](O)[C@H](O)[C@@]4(C)OC[C@]32[C@@H]14 [QUASSIMARIN] | 7.05 | 7.22 | 6.89 | 2.2 | – | – |
| CC[C@@H](C)C(=O)O[C@H]1C(=O)O[C@@H]2C[C@H]3C(C)=CC(=O)[C@@H](O)[C@]3(C)[C@H]3[C@@H](O)[C@H](O)[C@]4(C)OC[C@]32[C@@H]14 [SIMALIKALACTONE D] | < 6.70 | < 6.70 | 6.70 | – | – | – |
| CC1=CC(=O)[C@@H](O)[C@]2(C)[C@H]3[C@@H](O)[C@H](O)[C@@]4(C)OC[C@@]35[C@@H](C[C@@H]12)OC(=O)[C@H](O)[C@@H]45 [YADANZIOLIDE C] | 5.00 | 5.82 | < 5.00 | >6.7 | – | – |

More lines, main results first:

| pEC50 [2] | SMILES | pIC50 [1] | pIC50 [3] | Ratio IC50 [4] | inhibition at 2 µM [5] | Activity [6] |
| --- | --- | --- | --- | --- | --- | --- |
| 8.05 | CC1=CC(=O)[C@@H](O)[C@]2(C)[C@H]3[C@]4(O)OC[C@]35[C@H]([C@@H](C)[C@H]4O)[C@@H](OC(=O)CC(O)(C(C)C)C(C)C)C(=O)O[C@@H]5C[C@@H]12 | 8.05 | 8.05 | 1 | – | – |
| < 7.30 | CC1=CC(=O)[C@@H](O)[C@]2(C)[C@H]3[C@]4(O)OC[C@]35[C@H]([C@@H](C)[C@H]4O)[C@@H](OC(=O)CC(O)(CC(C)C)CC(C)C)C(=O)O[C@@H]5C[C@@H]12 | 7.40 | 7.40 | 1 | – | – |
| < 5.52 | CCCC(=O)O[C@H]1C(=O)O[C@@H]2C[C@H]3C(C)=CC(=O)[C@@H](O)[C@]3(C)[C@H]3[C@]4(O)OC[C@]32[C@@H]1[C@@H](C)[C@H]4O | < 5.52 | 5.52 | – | 82% | Non-toxic |
| < 5.70 | CC1=CC(=O)[C@@H](O)[C@]2(C)[C@H]3[C@]4(O)OC[C@]35[C@H]([C@@H](C)[C@H]4O)[C@@H](OC(=O)CC(C)C)C(=O)O[C@@H]5C[C@@H]12 | 6.00 | 5.82 | 1.5 | – | – |
| 5.70 | CC1=CC(=O)[C@@H](O)[C@]2(C)[C@H]3[C@]4(O)OC[C@]35[C@H]([C@@H](C)[C@H]4O)[C@@H](OC(=O)C3(CO)CC3)C(=O)O[C@@H]5C[C@@H]12 | 6.00 | 5.55 | 2.9 | – | – |
| 5.72 | CC1=CC(=O)[C@@H](O)[C@]2(C)[C@H]3[C@]4(O)OC[C@]35[C@H]([C@@H](C)[C@H]4O)[C@@H](OC(=O)[C@@H](C)CO)C(=O)O[C@@H]5C[C@@H]12 | 6.22 | 5.60 | 4.3 | – | – |
| < 5.15 | CC1=CC(=O)[C@@H](O)[C@]2(C)[C@H]3[C@]4(O)OC[C@]35[C@H]([C@@H](C)[C@H]4O)[C@@H](OC(=O)C(C)(C)C(=O)O)C(=O)O[C@@H]5C[C@@H]12 | 5.49 | < 5.15 | >2.2 | – | – |
| 6.30 | CC1=CC(=O)[C@@H](O)[C@]2(C)[C@H]3[C@]4(O)OC[C@]35[C@H]([C@@H](C)[C@H]4O)[C@@H](OC(=O)CN(C)C)C(=O)O[C@@H]5C[C@@H]12 | 6.30 | 6.10 | 1.6 | – | – |
| 6.30 | CC1=CC(=O)[C@@H](O)[C@]2(C)[C@H]3[C@]4(O)OC[C@]35[C@H]([C@@H](C)[C@H]4O)[C@@H](OC(=O)C(C)(C)CO)C(=O)O[C@@H]5C[C@@H]12 | 6.70 | 6.22 | 3.1 | – | – |
| 7.77 | CC[C@@](O)(CC(=O)O[C@H]1C(=O)O[C@@H]2C[C@H]3C(C)=CC(=O)[C@@H](O)[C@]3(C)[C@H]3[C@]4(O)OC[C@]32[C@@H]1[C@@H](C)[C@H]4O)C(C)C | 7.96 | 7.89 | 1.2 | – | – |
| 6.89 | CC1=CC(=O)[C@@H](O)[C@]2(C)[C@H]3[C@]4(O)OC[C@]35[C@H]([C@@H](C)[C@H]4O)[C@@H](OC(=O)CC3(O)CCCC3)C(=O)O[C@@H]5C[C@@H]12 | 6.72 | 6.42 | 2.1 | – | – |
| 7.05 | CC1=CC(=O)[C@@H](O)[C@]2(C)[C@H]3[C@]4(O)OC[C@]35[C@H]([C@@H](C)[C@H]4O)[C@@H](OC(=O)C=C(C(C)C)C(C)C)C(=O)O[C@@H]5C[C@@H]12 | 7.15 | 6.89 | 1.9 | – | – |
| < 5.22 | CC1=CC(=O)[C@@H](O)[C@]2(C)[C@H]3[C@]4(O)OC[C@]35[C@H]([C@@H](C)[C@H]4O)[C@@H](OC(=O)[C@H](C)CO)C(=O)O[C@@H]5C[C@@H]12 | 5.82 | 5.21 | 4.2 | – | – |
| 6.70 | CC1=CC(=O)[C@@H](O)[C@]2(C)[C@H]3[C@]4(O)OC[C@]35[C@H]([C@@H](C)[C@H]4O)[C@@H](OC(=O)CC(C)(C)O)C(=O)O[C@@H]5C[C@@H]12 [SOULARUBINONE] | 7.00 | 6.40 | 4.2 | – | – |
